Experimental data taken from ChEMBL document CHEMBL1129493 (J Med Chem, 1996).
Converted amounts (≈) assume the structure as drawn.

Legend:
[1] = tested on: Candida albicans; assay: Minimum inhibitory concentration was evaluated against Candida albicans; type: functional
[2] = target: T1, Dihydrofolate reductase (Candida albicans, UniProt P22906); assay: Inhibition of Dihydrofolate reductase enzyme from Candida albicans
T1 sequence (P22906 whole entry): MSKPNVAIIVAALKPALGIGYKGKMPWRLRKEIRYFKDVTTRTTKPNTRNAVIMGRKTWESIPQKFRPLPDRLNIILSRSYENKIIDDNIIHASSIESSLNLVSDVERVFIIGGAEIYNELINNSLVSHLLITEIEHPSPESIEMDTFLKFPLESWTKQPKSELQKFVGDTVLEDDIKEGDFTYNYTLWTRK

[3] = target: T2, Dihydrofolate reductase (Homo sapiens, UniProt P00374); assay: Inhibition of human recombinant Dihydrofolate reductase enzyme
T2 sequence (P00374 whole entry): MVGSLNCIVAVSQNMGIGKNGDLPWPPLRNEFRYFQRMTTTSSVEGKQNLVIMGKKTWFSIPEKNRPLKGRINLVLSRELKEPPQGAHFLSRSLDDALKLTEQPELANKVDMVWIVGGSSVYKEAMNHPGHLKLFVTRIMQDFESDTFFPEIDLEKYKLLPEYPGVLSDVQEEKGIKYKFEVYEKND

[4] = tested on: A549; assay: Cytotoxic activity evaluated against A549 tumor cells; details: Homo sapiens
[5] = Relative concentration of compound in brain compared to concentration in plasma (9.4 ug/mL) at the time of tissue collection from mice; relative concentration; type: ADME, organism-based; details: mouse, read-out: Other
[6] = tested on: Candida albicans; assay: Minimum inhibitory concentration evaluated against Candida albicans; type: functional
[7] = Cytotoxic activity was evaluated against Daoy tumor cells; type: functional, cell-based; details: Homo sapiens
Outline: (§1)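 Cytotoxicity was read by MTT dye reduction for suspension cultures or sulforhodamine B for monolayer cultures. For reversal of multidrug resistance, reserpine was added as reversing agent ([…] as printed).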

[8] = tested on: D54 cell line; assay: Cytotoxic Activity was evaluated against D54 tumor cells; type: functional, cell-based; details: Homo sapiens; outline: as §1
[9] = tested on: HCT-8; assay: Activity was evaluated against HCT-8 tumor cells; type: functional, cell-based; details: Homo sapiens; outline: as §1
[10] = Cytotoxic activity was evaluated against L tumor cells; type: functional, cell-based; details: Mus musculus; outline: as §1
[11] = tested on: P388; assay: Cytotoxic activity was evaluated against P388D1 tumor cells; type: functional, cell-based; details: Mus musculus; outline: as §1
[12] = tested on: U373 MG; assay: Cytotoxic activity was evaluated against U373MG tumor cells; type: functional, cell-based, U-373MG ATCC; details: Homo sapiens; outline: as §1
[13] = tested on: U-87 MG; assay: Cytotoxic activity was evaluated against U87MG tumor cells; type: functional, cell-based, U-87MG ATCC; details: Homo sapiens; outline: as §1
[14] = tested on: Vero; assay: Cytotoxic Activity was evaluated against Vero tumor cells; type: functional, cell-based; details: Chlorocebus sabaeus; outline: as §1
[15] = tested on: 143B; assay: Cytotoxic Activity was evaluated against 143B (TK-) tumor cells; type: functional, cell-based; details: Homo sapiens; outline: as §1
[16] = Relative concentration of compound (70 mg/Kg) in brain compared to concentration in plasma (160 ug/mL) at the time of tissue collection from rabbit; relative concentration; type: ADME, organism-based, Oryctolagus cuniculus; details: read-out: Activity
[17] = Relative concentration of compound (70 mg/Kg) in lung compared to concentration in plasma (160 ug/mL) at the time of tissue collection from rabbit; relative concentration; type: ADME, organism-based, Oryctolagus cuniculus; details: read-out: Activity
[18] = tested on: NCI-H460; assay: Cytotoxic Activity was evaluated against H460 tumor cells; type: functional, cell-based; details: Homo sapiens; outline: as §1

Kp [5] | MIC [6] | IC50 [9] | Kp [16] | Kp [17] | SMILES | MIC [1] | Ki [2] | Ki [3] | IC50 [4] | IC50 [7] | IC50 [8] | IC50 [10] | IC50 [11] | IC50 [12] | IC50 [13] | IC50 [14] | IC50 [15] | IC50 [18]
– | – | – | – | – | COc1cc(Cn2ccc3c4c(N)nc(N)nc4ccc32)cc(OC)c1OC | 5 mg/L (≈ 13.2 µM) | 0.23 nM | 0.006 nM | – | – | – | – | – | – | – | – | – | –
0.1 | > 50 mg/L | 1.8 nM | – | – | COc1cc(NCc2ccc3nc(N)nc(N)c3c2C)cc(OC)c1OC [TRIMETREXATE] | – | 1.9 nM | – | 5.3 nM | 12 nM | 60 nM | 4.7 nM | 2.7 nM | 9.6 nM | 11 nM | 16 nM | – | –
– | – | – | 0.006 | 0.05 | CN(Cc1cnc2nc(N)nc(N)c2n1)c1ccc(C(=O)N[C@@H](CCC(=O)O)C(=O)O)cc1 [METHOTREXATE] | – | – | – | 31 nM | 9 nM | 16 nM | 8.3 nM | 4.8 nM | 12 nM | 22 nM | 9.2 nM | 8.8 nM | 9.5 nM
